Published values from different studies.
Each line is one published result; the experiments were not run side by side.
Target: Serine/threonine-protein kinase tousled-like 1 (TLK1, Homo sapiens, UniProt Q9UKI8)
One construct used (Q9UKI8 1-766): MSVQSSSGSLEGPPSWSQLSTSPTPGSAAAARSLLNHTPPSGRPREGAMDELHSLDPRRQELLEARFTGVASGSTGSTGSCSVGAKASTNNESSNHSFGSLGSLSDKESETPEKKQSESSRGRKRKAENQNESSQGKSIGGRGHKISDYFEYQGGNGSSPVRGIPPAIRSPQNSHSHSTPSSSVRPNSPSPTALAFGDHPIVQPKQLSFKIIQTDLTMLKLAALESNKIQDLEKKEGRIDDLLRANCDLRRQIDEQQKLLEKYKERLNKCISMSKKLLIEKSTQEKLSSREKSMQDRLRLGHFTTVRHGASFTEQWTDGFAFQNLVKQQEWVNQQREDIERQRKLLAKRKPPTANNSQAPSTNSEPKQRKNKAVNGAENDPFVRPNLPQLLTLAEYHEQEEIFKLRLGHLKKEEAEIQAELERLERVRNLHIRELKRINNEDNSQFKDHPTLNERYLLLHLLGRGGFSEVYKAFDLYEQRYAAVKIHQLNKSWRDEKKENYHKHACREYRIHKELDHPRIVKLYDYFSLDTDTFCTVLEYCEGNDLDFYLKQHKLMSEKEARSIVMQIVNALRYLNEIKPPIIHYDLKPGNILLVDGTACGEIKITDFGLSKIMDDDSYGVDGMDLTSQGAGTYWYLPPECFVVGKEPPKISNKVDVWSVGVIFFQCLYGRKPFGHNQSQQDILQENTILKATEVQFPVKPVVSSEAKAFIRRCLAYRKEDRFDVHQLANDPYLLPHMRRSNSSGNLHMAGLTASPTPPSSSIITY

test | conditions | remaining binding [%] | SMILES
cell-free assay, competition with immobilised ligand | 1 µM | 100 | O=S(=O)(NC1CCC(c2cc(F)ccc2F)(S(=O)(=O)c2ccc(Cl)cc2)CC1)C(F)(F)F (centres unmarked)
binding | 1 µM | 39 | N[C@@H]1CCN(c2nccc(-c3cnn4ncccc34)n2)C1
binding, competition with immobilised ligand | 10 µM | 100 | c1cncc(-c2cccc(Nc3nccc(NC4CCCCC4)n3)c2)c1
binding, competition with immobilised ligand | 1 µM | 12 | O=C(c1ccc(Nc2nccc(-c3cc4ccccc4s3)n2)cc1)N1CCC(N2CCCC2)CC1
binding | 1 µM | 75 | Cc1cnn2ncc(-c3ccnc(N(C)C)n3)c2c1
cell-free assay, competition with immobilised ligand | 1 µM | 75 | CCS(=O)(=O)c1cc2cc(C[C@](O)(CC(C)(C)c3ccc(F)cc3C(N)=O)C(F)(F)F)[nH]c2cn1
binding, competition with immobilised ligand | 1 µM | 88 | CCN1CCN(Cc2ccc(C(=O)Nc3ccc(C)c(Oc4ccc5c(c4)CC(=O)N5)c3)cc2C(F)(F)F)CC1
binding, competition with immobilised ligand | 1 µM | 99 | C=CC(=O)N1CCC(C(=O)NCC(=O)N2CCN(c3nc(-c4cnc(N)nc4C(F)F)nc(N4CCOCC4)n3)CC2)CC1
binding, competition with immobilised ligand | 1 µM | 100 | O=C(Nc1c[nH]nc1C(=O)NC1CCNCC1)c1cc(F)cc(F)c1
binding | 1 µM | 100 | COc1ccnn2ncc(-c3ccnc(N(C)C)n3)c12
binding, competition with immobilised ligand | 1 µM | 75 | O=C(NCCCN1CCOCC1)c1ccc(Nc2ncc(Cl)c(-c3ccc(Cl)s3)n2)cc1
cell-free assay, competition with immobilised ligand | 1 µM | 94 | O=C1NC(c2ccccn2)Sc2ccccc21 (centres unmarked)
binding | 1 µM | 92 | CN(C)c1nccc(-c2cnn3ncccc23)n1
binding, competition with immobilised ligand | 1 µM | 87 | Nc1ncc2c(n1)-c1c([nH]c3ccc(C#CC4CC4)cc13)CCCC2
cell-free assay, competition with immobilised ligand | 0.1 µM | 100 | Cc1c[nH]c2nccc(Oc3c(F)cc(Nc4cc(Cl)nc(N)n4)cc3F)c12
binding | 1 µM | 100 | CN(c1nccc(-c2cnn3ncccc23)n1)C1CC1
cell-free assay, competition with immobilised ligand | 1 µM | 68 | O=C(NC[C@@H]1[C@H]2CN(C(=O)OCc3cc(C(F)(F)F)cc(C(F)(F)F)c3)C[C@@H]12)c1ccc2[nH]nnc2c1
binding, competition with immobilised ligand | 1 µM | 97 | CNC(=O)[C@@H]1CC[C@@H](n2c(-c3ccc4cnccc4c3)nc3ccc(C(=O)NCc4cccc(C(N)=O)c4)cc32)C1
binding, competition with immobilised ligand | 1 µM | 32 | O=C(c1ccc(Nc2ncc(Cl)c(-c3cc4ccccc4s3)n2)cc1)N1CCC(N2CCCC2)CC1
cell-free assay, competition with immobilised ligand | 1 µM | 100 | CN(C)C(=O)Cn1cc(-c2nc([C@@](C)(c3ccc(-c4cnc(N)nc4)cc3)C3CC3)no2)cn1
